Source: ChEMBL document CHEMBL3351639, “Fluorinated analogues of marsanidine, a highly α2-AR/imidazoline I1 binding site-selective hypotensive agent. Synthesis and biological activities” (Eur J Med Chem, 2014)

Legend:
[1] = molecular target: T1, Adrenergic receptor alpha-2 (Rattus norvegicus, UniProt P22086+P19328+P22909); assay: Displacement of [3H]RX821002 from alpha2-adrenoceptor in Sprague-Dawley rat brain membranes after 45 mins by liquid scintillation counting; format: cell membranes, Membrane
T1 sequence (P22086 whole entry): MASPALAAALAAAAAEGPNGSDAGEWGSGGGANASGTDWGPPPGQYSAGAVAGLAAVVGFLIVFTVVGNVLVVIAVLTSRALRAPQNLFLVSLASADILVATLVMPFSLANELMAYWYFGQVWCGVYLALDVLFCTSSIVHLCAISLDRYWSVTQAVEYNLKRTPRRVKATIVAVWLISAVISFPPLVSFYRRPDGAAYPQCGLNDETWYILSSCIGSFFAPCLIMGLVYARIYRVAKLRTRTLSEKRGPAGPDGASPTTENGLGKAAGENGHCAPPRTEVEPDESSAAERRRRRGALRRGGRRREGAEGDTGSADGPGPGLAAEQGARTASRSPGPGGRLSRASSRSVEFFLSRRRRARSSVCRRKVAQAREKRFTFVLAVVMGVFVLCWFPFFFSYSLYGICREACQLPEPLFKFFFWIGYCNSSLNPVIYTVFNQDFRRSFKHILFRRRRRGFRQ
T1 sequence (P19328 whole entry): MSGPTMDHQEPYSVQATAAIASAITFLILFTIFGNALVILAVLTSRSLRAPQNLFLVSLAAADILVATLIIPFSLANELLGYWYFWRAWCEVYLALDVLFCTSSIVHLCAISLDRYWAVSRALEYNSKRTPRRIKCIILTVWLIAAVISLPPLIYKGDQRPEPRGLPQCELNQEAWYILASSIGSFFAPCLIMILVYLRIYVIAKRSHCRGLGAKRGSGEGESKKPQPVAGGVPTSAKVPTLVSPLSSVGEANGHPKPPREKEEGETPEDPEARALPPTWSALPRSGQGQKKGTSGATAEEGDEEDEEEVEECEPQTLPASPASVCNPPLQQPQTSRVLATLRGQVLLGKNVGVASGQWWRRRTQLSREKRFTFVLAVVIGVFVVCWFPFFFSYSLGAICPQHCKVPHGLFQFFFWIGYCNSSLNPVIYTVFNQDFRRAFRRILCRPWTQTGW
T1 sequence (P22909 whole entry): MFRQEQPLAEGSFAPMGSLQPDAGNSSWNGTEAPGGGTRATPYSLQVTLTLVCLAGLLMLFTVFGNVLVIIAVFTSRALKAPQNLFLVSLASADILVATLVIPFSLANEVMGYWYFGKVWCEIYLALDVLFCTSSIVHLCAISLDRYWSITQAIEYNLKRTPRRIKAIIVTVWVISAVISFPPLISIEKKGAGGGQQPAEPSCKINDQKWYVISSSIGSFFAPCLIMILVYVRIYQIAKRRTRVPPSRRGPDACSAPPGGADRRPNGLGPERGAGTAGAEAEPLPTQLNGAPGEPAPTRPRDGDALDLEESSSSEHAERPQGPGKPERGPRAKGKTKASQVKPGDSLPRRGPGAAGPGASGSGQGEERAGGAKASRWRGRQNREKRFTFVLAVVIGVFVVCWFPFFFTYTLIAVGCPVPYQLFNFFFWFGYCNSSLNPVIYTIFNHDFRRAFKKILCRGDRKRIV
Summary of the method: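 Crude P2 membranes from brains of male Sprague-Dawley rats (250–280 g), 0.2–0.3 mg protein. Radioligand 1 nM [3H]RX821002 (α2) or [3H]prazosin (α1); 11 concentrations of compound, 0.1 nM–100 µM. Non-specific binding: 10 µM rauwolscine (α2) or 10 µM phenylephrine (α1). Triplicate incubation, RT, 45 min. PEI-soaked glass-fibre filtration, then scintillation counting. Ki by Cheng-Prusoff; 3–4 experiments, or one for low-affinity compounds.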

[2] = Displacement of […] from imidazoline I2 receptor in Sprague-Dawley rat kidney membranes after 45 mins by liquid scintillation counting; format: cell membranes, Membrane
[3] = system: Rattus norvegicus; assay: Hypertensive activity in anesthetized Wistar rat assessed as time required for maximal increase in mean arterial blood pressure at 0.1 mg/kg, iv measured during 60 mins post dose; format: organism-based; parameters: dose 0.1 mg/kg, route intravenous; settings: in vivo, 1 h
Summary of the method: (§1)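 Male Wistar rats (200–290 g) anaesthetized with thiopental 70 mg/kg i.p., maintained at 30 µg/kg/min; body temperature 36–37 °C. Carotid catheter recorded MAP and HR; jugular catheter for infusion. After 40 min of saline/thiopental infusion (1.2 ml/h), 0.1 mg/kg given as i.v. bolus (time 0). Signals sampled at 100 Hz. Maximal change from time 0 over 60 min, and its time, recorded. Saline vehicle control; n = 4–5.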

[4] = system: Rattus norvegicus; assay: Hypotensive activity in anesthetized Wistar rat assessed as time required for maximal reduction in mean arterial blood pressure at 0.1 mg/kg, iv; format: functional; summary of the method: as §1
[5] = system: Rattus norvegicus; assay: Cardiovascular activity in anesthetized Wistar rat assessed as time required for maximal reduction in heart rate at 0.1 mg/kg, iv measured during 60 mins post dose; format: functional; summary of the method: as §1
[6] = molecular target: Nischarin (Rattus norvegicus, UniProt Q4G017); assay: Displacement of […] from imidazoline I1 receptor in Sprague-Dawley rat kidney membranes after 45 mins by liquid scintillation counting; format: cell membranes, Membrane
Nischarin, sequence (Q4G017 whole entry): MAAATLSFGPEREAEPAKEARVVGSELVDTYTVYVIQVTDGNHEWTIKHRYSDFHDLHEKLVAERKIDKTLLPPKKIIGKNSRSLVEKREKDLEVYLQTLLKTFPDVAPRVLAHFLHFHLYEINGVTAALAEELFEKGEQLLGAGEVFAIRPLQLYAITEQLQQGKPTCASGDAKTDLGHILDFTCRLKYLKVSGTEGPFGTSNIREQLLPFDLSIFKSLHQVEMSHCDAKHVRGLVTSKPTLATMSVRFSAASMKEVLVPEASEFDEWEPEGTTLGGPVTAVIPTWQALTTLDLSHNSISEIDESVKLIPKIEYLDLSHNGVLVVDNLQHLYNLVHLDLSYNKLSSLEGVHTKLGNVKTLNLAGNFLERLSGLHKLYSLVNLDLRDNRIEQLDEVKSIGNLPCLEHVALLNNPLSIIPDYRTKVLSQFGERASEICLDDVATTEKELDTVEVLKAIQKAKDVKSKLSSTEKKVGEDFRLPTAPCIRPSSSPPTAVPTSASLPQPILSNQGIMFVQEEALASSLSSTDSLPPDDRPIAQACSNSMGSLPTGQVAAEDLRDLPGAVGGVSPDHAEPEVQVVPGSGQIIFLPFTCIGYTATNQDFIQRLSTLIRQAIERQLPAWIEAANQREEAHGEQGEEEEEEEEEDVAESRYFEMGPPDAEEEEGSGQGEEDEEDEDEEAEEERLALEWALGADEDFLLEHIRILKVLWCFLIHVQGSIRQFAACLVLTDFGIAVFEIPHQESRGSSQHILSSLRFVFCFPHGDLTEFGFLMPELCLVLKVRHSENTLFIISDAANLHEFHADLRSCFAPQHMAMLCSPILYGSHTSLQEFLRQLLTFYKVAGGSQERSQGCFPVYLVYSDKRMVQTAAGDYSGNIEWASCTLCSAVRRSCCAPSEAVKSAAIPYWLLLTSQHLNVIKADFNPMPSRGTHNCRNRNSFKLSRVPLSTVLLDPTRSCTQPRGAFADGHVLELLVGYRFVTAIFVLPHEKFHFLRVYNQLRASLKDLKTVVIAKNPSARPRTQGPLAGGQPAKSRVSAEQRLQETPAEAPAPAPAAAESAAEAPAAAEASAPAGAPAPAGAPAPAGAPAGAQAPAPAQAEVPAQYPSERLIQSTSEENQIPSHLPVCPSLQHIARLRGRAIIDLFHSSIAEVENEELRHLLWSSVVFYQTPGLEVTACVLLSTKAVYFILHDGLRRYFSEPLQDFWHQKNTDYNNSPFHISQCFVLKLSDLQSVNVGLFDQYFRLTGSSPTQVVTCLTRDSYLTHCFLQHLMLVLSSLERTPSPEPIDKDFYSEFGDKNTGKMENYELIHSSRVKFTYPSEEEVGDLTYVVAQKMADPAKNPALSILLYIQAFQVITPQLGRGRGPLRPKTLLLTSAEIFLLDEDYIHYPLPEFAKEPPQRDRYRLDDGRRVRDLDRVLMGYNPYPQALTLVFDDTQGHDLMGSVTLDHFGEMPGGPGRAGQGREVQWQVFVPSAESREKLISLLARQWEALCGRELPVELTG

Fc1ccc2cnn(N=C3NCCN3)c2c1
Ki [1]: 0.0262 µM | Ki [2]: 22 µM | Time [3]: 3 min | Time [4]: 35 min | Time [5]: 2 min | IC50 [6]: 20.7 µM

Fc1cccc2cnn(N=C3NCCN3)c12
Ki [1]: 0.03097 µM | Ki [2]: 349 µM | Time [3]: 4 min | Time [4]: 33 min | Time [5]: 10 min | IC50 [6]: 7.74 µM

Fc1ccc2c(cnn2N=C2NCCN2)c1
Ki [1]: 0.06433 µM | Ki [2]: 5.7 µM | Time [3]: 2 min | Time [4]: 11 min | Time [5]: 5 min | IC50 [6]: 0.0916 µM

Fc1ccc2cnn(CC3=NCCN3)c2c1
Ki [1]: 0.02973 µM | Ki [2]: 0.00819 µM | Time [3]: 4 min | Time [4]: 36 min | Time [5]: 5 min | IC50 [6]: 33.5 µM

Fc1ccc2c(cnn2CC2=NCCN2)c1
Ki [1]: 0.03217 µM | Ki [2]: 0.0104 µM | Time [3]: 2 min | Time [4]: 40 min | Time [5]: 38 min | IC50 [6]: 2.42 µM
